Measurements from PMC10412738 (Cell reports, 2023).
Each block holds one molecule with its values, some of them ahead of it.

Tests used:
Y79 cells [1] = test: Cell proliferation; type: cell-based; settings: for growth arrest following SFRP2 silencing, Wnt inhibitors: 1 μM, SFRP2 siRNA
In short: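 SFRP2 or control siRNA transfected with Lipofectamine RNAiMAX, then cells given recombinant human SFRP2 at 250 ng/mL or left untreated. Proliferation tracked by IncuCyte live-cell imaging. RB383 were grown in IMDM with 10% FBS, 10 μg/mL insulin and 55 μM β-mercaptoethanol; Y79 in RPMI-1640 with 10% FBS.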

[2] = test system: NO production in RB383 cells; test: NO production, nitrate/nitrite colorimetric assay, RB383; type: cell-based; settings: n = 3; for NO production: RB383 cells, 1 μg/mL, NO in the CM; for NO production following SFRP2 silencing: CM, 12 h
In short: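 Test peptides (12-mer SFRP2 binders from phage display) added to RB383 at 1 μg/mL. At the indicated time points, NO in the conditioned medium was measured by nitrite/nitrate colorimetric assay; n = 3.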

[3] = test system: ARPE-19 retinal pigment epithelial cells; test: Cell proliferation; type: cell-based, human; settings: 1 μg/mL, IncuCyte
NOS2 RNA in RB383 cells = test: NOS2 RNA by qRT-PCR, RB383; type: cell-based; settings: n = 3; for NOS2 RNA induction: RB383 cells, 1 μg/mL, qRT-PCR; for NOS2 RNA induction following SFRP2 silencing: 12 h
RB383 cells = test: Cell proliferation; type: cell-based; settings: for inhibition of proliferation: RB383 cells, 1 μg/mL, IncuCyte
[4] = test system: phosphorylated CREB (phospho-serine 133) in RB383 cells; test: Phosphorylated CREB by immunoblotting, RB383; type: cell-based; settings: for phosphorylated CREB induction: RB383 cells, 1 μg/mL, immunoblotting
p21 in RB383 cells = test: p21 induction following SFRP2 silencing, immunoblotting, RB383; type: cell-based; settings: 1 μM carboxy-PTIO, 5 μM NS-2028, or 2.5 μM KT5823
In short: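 In RB383 cells transfected with SFRP2 or control siRNA, treatment was none, 1 μM carboxy-PTIO, 5 μM NS-2028 or 2.5 μM KT5823. p21 protein was then assessed by SDS-PAGE immunoblotting of whole-cell lysate.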

retinoblastoma cells = test: Rescue of growth inhibition following SFRP2 silencing; type: cell-based; settings: SFRP2 siRNA
In short: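 Retinoblastoma cell lines transfected with SFRP2 or control siRNA (RNAiMAX), then exposed to 5 μM NS-2028 (sGC inhibitor) or 2.5 μM KT5823 (PKG inhibitor), or left untreated. Proliferation measured by IncuCyte live-cell imaging.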

[5] = test system: NO production in Y79 cells; test: NO production, nitrate/nitrite colorimetric assay, Y79; type: cell-based; settings: 2 μM, CM and cell lysate, n = 3
In short: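 Y79 retinoblastoma cells were exposed to a small-molecule SFRP inhibitor at 2 μM. At the indicated times, NO production was measured in conditioned medium and in cell lysate by nitrite/nitrate colorimetric assay. n = 3; data given as mean ± SEM.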

SFRP1 = settings: cited from earlier work
[6] = test system: SFRP2 RNA in retinoblastoma cells; test: SFRP2 RNA silencing in retinoblastoma; type: cell-based; settings: n = 3
[7] = target: Recombinant human CXADR protein (3336-CX-050, R&D Systems) (human) (UniProt P78310); test: MST
[8] = test system: CXADR-overexpressing Y79 cells; test: Cell proliferation of CXADR-overexpressing Y79 cells; type: cell-based; settings: 250 ng/mL recombinant SFRP2
In short: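 Y79 cells were infected with pCDH1-puro lentivirus (made in 293T) carrying CXADR cDNA or empty vector, then selected in 5 μg/mL puromycin for 48 h. Expression was checked by anti-CXADR immunoblot. Cells were treated with recombinant SFRP2 at 250 ng/mL or left untreated, and proliferation was monitored by IncuCyte.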

recombinant CXADR = test: Microscale thermophoresis of SFRP2-CXADR interaction; type: binding, human; settings: read-out: KD of SFRP2-CXADR interaction, labeled CXADR, PBS/0.005% Tween 20, 30-min incubation at room temperature, Monolith NT.115
In short: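 Recombinant human CXADR was fluorescently labelled with the RED-NHS second-generation dye kit. It was mixed with recombinant human SFRP2, incubated, and loaded into capillary chips. KD was derived from microscale thermophoresis affinity analysis.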

[9] = test system: NO production in CXADR-overexpressing Y79 cells; test: NO production in CXADR-overexpressing Y79 cells; type: cell-based; settings: 250 ng/mL recombinant SFRP2, n = 3
Y79 cells [10] = test: Ligand-binding assay of SFRP2-FLAG to Y79 cells; settings: anti-FLAG immunoblotting after washing
In short: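 C-terminally FLAG-tagged SFRP2 was secreted from transfected 293T cells. It was incubated with Y79 cells previously transfected (Lipofectamine RNAiMAX) with CXADR siRNA or control siRNA. Cells were washed to remove unbound protein and lysed. Whole-cell lysate went to SDS-PAGE and anti-FLAG immunoblotting. CXADR knockdown was confirmed by immunoblotting.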

CXADR = test: Co-immunoprecipitation of SFRP2 with endogenous CXADR in 293T cells; type: binding; settings: C-terminally FLAG-tagged SFRP2, 293T cells
In short: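 FLAG-tagged constructs (C-terminally FLAG-tagged SFRP2 in pcDNA3) were transfected by calcium phosphate co-precipitation into 293T cells grown in DMEM with 10% fetal bovine serum. Anti-FLAG immunoprecipitation was followed by SDS-PAGE and anti-CXADR immunoblotting for endogenous CXADR.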

Molecule: Oc1nc(-c2ccc(C(F)(F)F)cc2)nc2c1CSCC2 [XAV939]
growth arrest following SFRP2 silencing, Wnt inhibitors (Y79 cells [1]): did not rescue the growth arrest of retinoblastoma cells following SFRP2 silencing

Molecule: HGWASLLNYSWY [peptide II]
NO production [2]: rapidly induced | growth of ARPE-19 cells [3]: do not inhibit the growth of retinal pigment epithelial cells | NOS2 RNA induction (NOS2 RNA in RB383 cells): rapidly induced | inhibition of proliferation (RB383 cells): strongly inhibited proliferation of retinoblastoma cells | phosphorylated CREB induction [4]: rapidly induced phosphorylated CREB | inhibition of proliferation (Y79 cells [1]; 1 μg/mL, IncuCyte): strongly inhibited proliferation of retinoblastoma cells

Molecule: O=C(CSc1nc2c(c(=O)n1-c1ccccc1)SCC2)Nc1ccc(-c2ccccc2)cn1 [IWP-L6]
growth arrest following SFRP2 silencing, Wnt inhibitors (Y79 cells [1]): did not rescue the growth arrest of retinoblastoma cells following SFRP2 silencing

Molecule: O=c1onc2n1-c1cc(Br)ccc1OC2 [NS-2028]
p21 induction following SFRP2 silencing (p21 in RB383 cells): abolished | growth inhibition following SFRP2 silencing (rescue), sGC inhibitor (retinoblastoma cells; 5 μM): abolished

Molecule: HNPFTFFGPMFY [peptide I]
NO production [2]: rapidly induced | growth of ARPE-19 cells [3]: do not inhibit the growth of retinal pigment epithelial cells | NOS2 RNA induction (NOS2 RNA in RB383 cells): rapidly induced | inhibition of proliferation (RB383 cells): strongly inhibited proliferation of retinoblastoma cells | phosphorylated CREB induction [4]: rapidly induced phosphorylated CREB | inhibition of proliferation (Y79 cells [1]; 1 μg/mL, IncuCyte): strongly inhibited proliferation of retinoblastoma cells

Molecule: [H]/N=C(/NC)NCCC[C@H](N)C(=O)O [L-NMMA]
growth inhibition following SFRP2 silencing (rescue), pan-NOS inhibitor (retinoblastoma cells; concentrations in figure): abolished growth inhibition following SFRP2 silencing

Molecule: CC(=O)N[C@@H](C(=O)O)C(C)(C)SN=O (racemic) [SNAP]
retinoblastoma growth, NO donor (Y79 cells [1]; concentrations in figure, IncuCyte): inhibited retinoblastoma growth in a dose-dependent manner

Molecule: Nc1ncc2c(n1)CC(c1ccco1)CC2=O (stereo not drawn) [NKY80]
NO production following SFRP2 silencing ([2]; RB383, 1 μM NKY80, SFRP2 siRNA): abolished | NOS2 RNA induction following SFRP2 silencing (NOS2 RNA in RB383 cells; RB383, 1 μM NKY80, SFRP2 siRNA): abolished NOS2 induction | growth inhibition following SFRP2 silencing (RB383 cells; RB383, 1 μM NKY80, SFRP2 siRNA): abolished

Molecule: O=S(=O)(NC1CCNCC1)c1cc(S(=O)(=O)c2ccccc2)ccc1C(F)(F)F [WAY-316606]
NO generation [5]: rapidly induces NO generation in retinoblastoma cells | inhibition of proliferation (Y79 cells [1]; dose range in figure, IncuCyte): efficiently inhibited retinoblastoma cell proliferation in a dose-dependent manner | inhibition of SFRP1 (SFRP1): potent inhibitor of SFRP1

Molecule: CC1(C)N([O])C(c2ccc(C(=O)O)cc2)=[N+]([O-])C1(C)C [carboxy-PTIO]
p21 induction following SFRP2 silencing (p21 in RB383 cells): abolished | effect on SFRP2 silencing [6]: did not affect SFRP2 silencing | growth inhibition following SFRP2 silencing (rescue), NO scavenger (retinoblastoma cells; 1 μM, all five retinoblastoma cell lines): completely abolished SFRP2 silencing-induced growth inhibition in all five retinoblastoma cell lines

Molecule: COC(=O)[C@@]1(OC)C[C@H]2O[C@]1(C)n1c3ccccc3c3c4c(c5c6ccccc6n2c5c31)C(=O)N(C)C4 [KT5823]
p21 induction following SFRP2 silencing (p21 in RB383 cells): abolished | growth inhibition following SFRP2 silencing (rescue), PKG inhibitor (retinoblastoma cells; 2.5 μM): abolished

Molecule: O=S(=O)(NCCNC/C=C/c1ccc(Br)cc1)c1cccc2cnccc12 [H89]
NO production following SFRP2 silencing ([2]; RB383, 5 μM H89, SFRP2 siRNA): abolished | NOS2 RNA induction following SFRP2 silencing (NOS2 RNA in RB383 cells; RB383, 5 μM H89, SFRP2 siRNA): abolished | growth inhibition following SFRP2 silencing (RB383 cells; RB383, 5 μM H89, SFRP2 siRNA): abolished | CREB phosphorylation following SFRP2 silencing ([4]; RB383, 5 μM H89, SFRP2 siRNA, 48 h): abolished CREB phosphorylation

Kd [7]: 11.9 nM
B1: Recombinant human SFRP2 protein (6838-FR-025, R&D Systems) (ligand)
chain: LFLFGQPDFSYKRSNCKPIPANLQLCHGIEYQNMRLPNLLGHETMKEVLEQAGAWIPLVMKQCHPDTKKFLCSLFAPVCLDDLDETIQPCHSLCVQVKDRCAPVMSAFGFPWPDMLECDRFPQDNDLCIPLASSDHLLPATEEAPKVCEACKNKNDDDNDIMETLCKNDFALKIKVKEITYINRDTKIILETKSKTIYKLNGVSERDLKKSVLWLKDSLQCTCEEMNDINAPYLVMGQKQGGELVITSVKRWQKGQREFKRISRSIRKLQC

Kd (recombinant CXADR): 11.9 nM
B2: recombinant SFRP2: Recombinant human SFRP2 protein (R&D Systems) (protein)
chain: B1 chain
modifications: left off: FLAG, C-terminal, kept
proliferation of CXADR-overexpressing cells [8]: rescue of proliferation | NO generation in CXADR-overexpressing cells [9]: rapidly abolished

B3: SFRP2-FLAG: C-terminally FLAG-tagged SFRP2 produced by transfection in 293T cells (protein)
chain: B1 chain
modifications: left off: FLAG, C-terminal, kept
SFRP2-FLAG binding to Y79 cells (Y79 cells [10]): bound to Y79 cells, and this binding was abolished by siRNA-mediated silencing of CXADR | co-immunoprecipitation with CXADR (CXADR): specifically co-immunoprecipitated with CXADR
